We go through two compounds from ChEMBL document CHEMBL4261490, “Exploring the links between peptoid antibacterial activity and toxicity” (Medchemcomm, 2017).

Data set [1] relates to Escherichia coli. Nature of the data set: Antibacterial activity against Escherichia coli K-12 W3110 ATCC 27325 incubated for 16 hrs under shaking condition. The format is functional. The note with it: K-12 substr. W3110 ATCC 27325, 16 h. In short, it runs like this:
(§1)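 Broth microdilution (Andrews method) in Iso-sensitest broth. Overnight cultures are adjusted to A650 0.07 (0.5 McFarland) and diluted ten-fold. Compounds come from 5 mM DMSO stocks, 2-fold serially diluted, final 2–100 μM in a 1:1 inoculum:compound mix. Incubation is 37 °C for 16 h with shaking. MIC is the lowest concentration giving complete growth inhibition, read by absorbance; triplicate.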

The nature of data set [2]: Cytotoxicity against human HaCaT cells assessed as reduction in cell viability pretreated for 1 hr followed by DMEM addition measured after 24 hrs by alamar blue assay. In kind it is cell-based. The note with it: read-out: ED50. The essentials: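 HaCaT keratinocytes are grown in DMEM high glucose with 10% FBS and 1% P/S and seeded at 2x10^4 cells/well 24 h before treatment. Compound dilution series run 2–100 µM (5 mM DMSO stocks) in 50 µL for 1 h, then medium is added for 24 h at 37 °C, 5% CO2. alamarBlue is read after 1 h (Ex 540/Em 620). Triplicate, ≥2 occasions; ED50 from dose-response; amphotericin B positive control.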
For orientation: Alamar Blue is a resazurin reagent that responds to reducing activity.

Data set [3] in a line: Cytotoxicity against human HepG2 cells assessed as reduction in cell viability pretreated for 1 hr followed by DMEM addition measured after 24 hrs by alamar blue assay. The format is cell-based. The note with it: read-out: ED50. The essentials: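 HepG2 cells are kept in DMEM high glucose with 10% heat-inactivated FBS and 1% P/S at 37 °C, 5% CO2, and seeded at 2x10^4 cells/well one day ahead. They are exposed to compounds (100 to 3 µM, from 5 mM DMSO stocks) in 50 µL for 1 h. Medium is then added and cells incubated 24 h. alamarBlue is read after 2 h (Ex 560/Em 600). Triplicate on ≥2 occasions; ED50 from dose-response; DMSO negative control.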

Data set [4] deals with Pseudomonas aeruginosa. Put plainly: Antibacterial activity against Pseudomonas aeruginosa PAO1 ATCC 15692 incubated for 16 hrs under shaking condition. The format is functional. As to conditions: PAO1 ATCC 15692, 16 h. The essentials: as §1
Data set [5] has as its system Staphylococcus aureus. Put plainly: Antibacterial activity against Staphylococcus aureus 3R7089 strain Oxford/ATCC 9144 incubated for 16 hrs under shaking condition. The format is functional. The note with it: 3R7089 strain Oxford/ATCC 9144, 16 h. In short, it runs like this: as §1
Data set [6] has as its system Staphylococcus epidermidis. Nature of the data set: Antibacterial activity against Staphylococcus epidermidis clinical isolate incubated for 16 hrs under shaking condition. In kind it is functional. The essentials:
as §1

Data set [7] can be described thus: Selectivity index, ratio of ED50 for human HaCaT cells to MIC for Escherichia coli K-12 W3110 ATCC 27325. In kind it is toxicity. The note with it: read-out: Selectivity Index.
The nature of data set [8]: Selectivity index, ratio of ED50 for human HaCaT cells to MIC for Pseudomonas aeruginosa PAO1 ATCC 15692. In kind it is toxicity. The note with it: read-out: Selectivity Index.
The nature of data set [9]: Selectivity index, ratio of ED50 for human HaCaT cells to MIC for Staphylococcus aureus 3R7089 strain Oxford/ATCC 9144. As to conditions: read-out: Selectivity Index. In kind it is toxicity.
Data set [10] in a line: Selectivity index, ratio of ED50 for human HaCaT cells to MIC for Staphylococcus epidermidis clinical isolate. In kind it is toxicity. The note with it: read-out: Selectivity Index.
Data set [11] in a line: Selectivity index, ratio of ED50 for human HepG2 cells to MIC for Escherichia coli K-12 W3110 ATCC 27325. The format is toxicity. The note with it: read-out: Selectivity Index.
Data set [12] can be described thus: Selectivity index, ratio of ED50 for human HepG2 cells to MIC for Pseudomonas aeruginosa PAO1 ATCC 15692. The format is toxicity. The note with it: read-out: Selectivity Index.
Data set [13] in a line: Selectivity index, ratio of ED50 for human HepG2 cells to MIC for Staphylococcus aureus 3R7089 strain Oxford/ATCC 9144. The format is toxicity. As to conditions: read-out: Selectivity Index.
Data set [14] can be described thus: Selectivity index, ratio of ED50 for human HepG2 cells to MIC for Staphylococcus epidermidis clinical isolate. The format is toxicity. The note with it: read-out: Selectivity Index.
A short description of data set [15]: Hemolytic activity against human erythrocytes measured after 1 hr. The format is ADME, cell-based, Erythrocyte. As to conditions: read-out: HD50.
Data set [16] in a line: Cytotoxicity against mouse NIH/3T3 cells by MTS assay. The format is cell-based, NIH3T3. The note with it: read-out: ID50 (the source's name).

Square brackets hold non-standard residues; d marks the D form. Peptide text beside a SMILES is read from it. Gly(N-2-aminoethyl) = NCCNCC(=O)O; Nspe = C[C@H](NCC(=O)O)c1ccccc1; Nphe = O=C(O)CNCc1ccccc1; Nlys = NCCCCNCC(=O)O

In the case of `NCCNCC(=O)N(CC(=O)N(CC(=O)N(CCN)CC(=O)N(CC(=O)N(CC(N)=O)Cc1ccccc1)Cc1ccccc1)Cc1ccccc1)Cc1ccccc1` (H-[Gly(N-2-aminoethyl)][Nphe][Nphe][Gly(N-2-aminoethyl)][Nphe][Nphe]-NH2), the MIC in [1], in [4], in data set [5] and in data set [6] was more than 100 µM each time. Moreover, the CC50 at 24 h in data set [2] and in data set [3] was more than 100 µM throughout. Besides, the selectivity ratio in data set [7], in [8], in [9], in [10], in data set [11] and in [12] was 1 in each case. Besides, the selectivity ratio in data set [13] and in [14] was 1 in each case.
Take `C[C@@H](c1ccccc1)N(CC(N)=O)C(=O)CN(C(=O)CN(CCCCN)C(=O)CN(C(=O)CN(C(=O)CN(CCCCN)C(=O)CN(C(=O)CN(C(=O)CN(CCCCN)C(=O)CN(C(=O)CN(C(=O)CNCCCCN)[C@@H](C)c1ccccc1)[C@@H](C)c1ccccc1)[C@@H](C)c1ccccc1)[C@@H](C)c1ccccc1)[C@@H](C)c1ccccc1)[C@@H](C)c1ccccc1)[C@@H](C)c1ccccc1` (H-[Nlys][Nspe][Nspe][Nlys][Nspe][Nspe][Nlys][Nspe][Nspe][Nlys][Nspe][Nspe]-NH2): the HC50 at 1 h in data set [15] stood at 100 µM. Besides, the CC50 in data set [16] worked out at 5.1 µM. The selectivity ratio is 10 in data set [9] and 15 in data set [13].

By MIC is commonly meant the smallest concentration in the dilution series that meets the test's criterion for growth inhibition. High values mean a less susceptible organism, low ones a more susceptible organism.
